From ChEMBL document CHEMBL3758148, “4-Phenylpyridin-2-one Derivatives: A Novel Class of Positive Allosteric Modulator of the M1 Muscarinic Acetylcholine Receptor” (J Med Chem, 2016)

Assays:
[1] = biological target: T1, Muscarinic acetylcholine receptor M1 (Homo sapiens) (UniProt P11229); test: Displacement of [3H]NMS from human muscarinic M1 receptor expressed in CHO Flp-In cells after 1 hr by microbeta liquid scintillation counting-based radioligand binding assay; type: cell-based
T1 sequence (whole entry): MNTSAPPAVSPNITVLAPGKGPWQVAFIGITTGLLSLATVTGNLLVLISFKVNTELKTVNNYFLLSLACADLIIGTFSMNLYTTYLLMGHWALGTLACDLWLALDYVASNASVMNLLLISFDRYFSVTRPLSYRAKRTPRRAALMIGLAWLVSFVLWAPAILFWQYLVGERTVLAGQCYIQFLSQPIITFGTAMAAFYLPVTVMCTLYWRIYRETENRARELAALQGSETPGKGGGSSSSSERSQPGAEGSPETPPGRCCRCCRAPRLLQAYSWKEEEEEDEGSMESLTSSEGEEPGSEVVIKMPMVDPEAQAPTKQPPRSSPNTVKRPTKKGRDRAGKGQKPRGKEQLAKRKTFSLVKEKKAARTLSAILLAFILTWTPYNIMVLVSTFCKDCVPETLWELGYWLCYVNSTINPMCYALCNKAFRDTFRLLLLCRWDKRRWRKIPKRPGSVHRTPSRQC
Summary of the method: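 Intact adherent Flp-In CHO cells expressing hM1 (10⁴ cells/well), incubated with 0.2 nM [3H]NMS, varying ACh and modulator in HEPES-buffered saline pH 7.4 for 1 h at 37 °C. Washed with ice-cold 0.9% NaCl, then scintillation counted. Fitted to an allosteric ternary complex model with [3H]NMS KA 0.2 nM. Mean ± SEM, ≥3 experiments in duplicate.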

[2] = biological target: T1, Muscarinic acetylcholine receptor M1 (Homo sapiens); test: Positive allosteric modulation of human muscarinic M1 receptor expressed in CHO Flp-In cells assessed as functional cooperativity with acetylcholine measured as IP1 accumulation after 1 hr by HTRF method; type: cell-based
Summary of the method: (§1)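 Suspended Flp-In CHO cells stably expressing hM1, stimulated at 10⁶ cells/ml in HEPES buffer with 50 mM LiCl, pH 7.4, using increasing ACh with or without increasing modulator, 1 h at 37 °C, 5% CO2. IP1 read by HTRF (665/590 nm ratio). Curves fitted globally to the operational model of allosterism, with KB fixed from binding. Mean ± SEM, ≥3 experiments in duplicate.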

[3] = biological target: T1, Muscarinic acetylcholine receptor M1 (Homo sapiens); test: Allosteric agonist activity at human muscarinic M1 receptor expressed in CHO Flp-In cells assessed as intrinsic activity measured as IP1 accumulation after 1 hr by HTRF method; type: functional, cell-based; summary of the method: as §1

Row | SMILES | Kb [1] [µM] | pKb [1] | log(activity) [2] | Intrinsic activity [3] | log(IA) [3]
1 | O=c1cc(-c2ccccc2OCc2ccc(-c3ccncc3)cc2)ccn1[C@H]1CCCC[C@@H]1O (racemic) | 11 | 4.95 | 1.01 | 0.43 | -0.37
2 | N#Cc1ccc(COc2ccccc2-c2ccn([C@H]3CCCC[C@@H]3O)c(=O)c2)cc1 (racemic) | 14 | 4.85 | 0.49 | 0.19 | -0.73
3 | O=c1cc(-c2ccccc2OCc2ccc(-c3cnn(C4CCCC4)c3)cc2)ccn1[C@H]1CCCC[C@@H]1O (racemic) | 4 | 5.45 | 1.92 | 0.38 | -0.42
4 | O=C(O)c1ccc(COc2ccccc2-c2ccn([C@H]3CCCC[C@@H]3O)c(=O)c2)cc1 (racemic) |  | 3.88 | 0.92 |  | -1.24
5 | N#Cc1cccc(COc2ccccc2-c2ccn([C@H]3CCCC[C@@H]3O)c(=O)c2)c1 (racemic) | 87 | 4.06 | 0.88 | 0.25 | -0.59
6 | O=c1cc(-c2ccccc2OCc2ccccc2)ccn1[C@H]1CCCC[C@@H]1O (racemic) | 28 | 4.55 | 0.94 | 0.58 | -0.24
7 | O=c1cc(-c2ccccc2OCc2ccc(-c3cccnc3)cc2)ccn1[C@H]1CCCC[C@@H]1O (racemic) | 19 | 4.72 | 1.29 | 0.38 | -0.42
8 | CCn1cc(-c2ccc(COc3ccccc3-c3ccn([C@H]4CCCC[C@@H]4O)c(=O)c3)cc2)cn1 (racemic) | 41 | 4.38 | 2.26 | 0.89 | -0.05
9 | O=c1cc(-c2ccccc2OCc2ccc(-c3nccs3)cc2)ccn1[C@H]1CCCC[C@@H]1O (racemic) | 11 | 4.96 | 0.8 | 0.45 | -0.35
10 | Cn1cc(-c2ccc(COc3c(F)ccc(F)c3-c3ccn([C@H]4CCCC[C@@H]4O)c(=O)c3)cc2)cn1 (racemic) | 42 | 4.38 | -0.41 | 1.34 | 0.13
11 | CCCn1cc(-c2ccc(COc3ccccc3-c3ccn([C@H]4CCCC[C@@H]4O)c(=O)c3)cc2)cn1 (racemic) | 23 | 4.64 | 1.78 | 0.3 | -0.52
12 | COC(=O)c1cccc(COc2ccccc2-c2ccn([C@H]3CCCC[C@@H]3O)c(=O)c2)c1 (racemic) | 100 | 3.99 | 0.52 | 0.15 | -0.82
13 | O=c1cc(-c2ccccc2NCc2ccc(-c3cccnc3)cc2)ccn1[C@H]1CCCC[C@@H]1O (racemic) | 21 | 4.67 | 0.47 | 0.74 | -0.13
14 | Cn1cc(-c2ccc(COc3ccccc3-c3ccn([C@H]4CCCC[C@@H]4O)c(=O)c3)c(F)c2)cn1 (racemic) | 31 | 4.51 | 1.93 | 0.43 | -0.37
15 | O=c1cc(-c2ccccc2OCc2ccc(-c3cncnc3)cc2)ccn1[C@H]1CCCC[C@@H]1O (racemic) | 35 | 4.45 | 1.34 | 0.16 | -0.8
16 | O=C(O)c1cccc(COc2ccccc2-c2ccn([C@H]3CCCC[C@@H]3O)c(=O)c2)c1 (racemic) | 91 | 4.04 | 1.08 | 0.2 | -0.69
17 | CCCCn1cc(-c2ccc(COc3ccccc3-c3ccn([C@H]4CCCC[C@@H]4O)c(=O)c3)cc2)cn1 (racemic) | 14 | 4.86 | 0.75 | 0.5 | -0.3
